In ChEMBL document CHEMBL1156580, “A facile regioselective synthesis of novel spiro-thioxanthene and spiro-xanthene-9',2-[1,3,4]thiadiazole derivatives as potential analgesic and anti-inflammatory agents” (Bioorg Med Chem Lett, 2008):

Experiments:
Rattus norvegicus [1] = assay: Antiinflammatory activity in Sprague-Dawley rat assessed as inhibition of carrageenan-induced paw edema at 70 mg/kg, po after 4 hrs relative to control; format: functional
Procedure, shortened: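 Winter carrageenin paw oedema in adult male Sprague–Dawley rats (150–180 g, six per group), fasted overnight with water available. Dosing was 70 mg/kg po in 1% CMC, with controls on vehicle alone, 1 h before 0.1 mL 1.0% carrageenin into the right hind plantar region. Paw volume was read by plethysmometer before and 4 h after, giving % inhibition versus control.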

Mus musculus = assay: Analgesic activity in Swiss mouse assessed as inhibition of acetic acid-induced writhing responses at 70 mg/kg, po after 1 hr relative to control
Rattus norvegicus [2] = assay: Acute toxicity in Sprague-Dawley rat assessed as toxicological changes up to 200 mg/kg, po; format: organism-based; design: dose 200 mg/kg, route oral; conditions: in vivo
Procedure, shortened: (§1)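 Male Sprague–Dawley rats (200–250 g), housed individually under 12 h light–dark, split into four groups, each given a different single dose by oral gavage. Animals were then watched for deaths or other behavioural changes.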

Rattus norvegicus [3] = assay: Acute toxicity in Sprague-Dawley rat assessed as behavioral changes up to 200 mg/kg, po; format: organism-based; design: dose 200 mg/kg, route oral; conditions: in vivo; procedure, shortened: as §1
Rattus norvegicus [4] = assay: Acute toxicity in Sprague-Dawley rat assessed as survival up to 200 mg/kg, po; format: organism-based; design: dose 200 mg/kg, route oral; conditions: in vivo; procedure, shortened: as §1

For `CC(=O)C1=NN(c2ccccc2)C2(S1)c1ccccc1Sc1ccccc12`, the inhibition in vivo at 70 mg/kg (Rattus norvegicus [1]) was 75%.

`CC(=O)C1=NN(c2ccc([N+](=O)[O-])cc2)C2(S1)c1ccccc1Sc1ccccc12` was tested, and the inhibition in vivo at 70 mg/kg (Mus musculus) was 73% and the inhibition in vivo at 70 mg/kg (Rattus norvegicus [1]) was 86%.

`CC(=O)C1=NN(c2ccccc2)SC12c1ccccc1Oc1ccccc12` showed an inhibition in vivo at 70 mg/kg (Rattus norvegicus [1]) of 79%.

In the case of `CC(=O)C1=NN(c2ccc(Br)cc2)SC12c1ccccc1Oc1ccccc12`, the inhibition in vivo at 70 mg/kg (Rattus norvegicus [1]) is reported as 76%.

In the case of `CCOC(=O)C1=NN(c2ccc(C)cc2)C2(S1)c1ccccc1Sc1ccccc12`, the inhibition in vivo at 70 mg/kg (Rattus norvegicus [1]) is reported as 71%.

In the case of `CC(=O)C1=NN(c2ccc([N+](=O)[O-])cc2)SC12c1ccccc1Oc1ccccc12`, the inhibition in vivo at 70 mg/kg (Mus musculus) is reported as 56.6% and the inhibition in vivo at 70 mg/kg (Rattus norvegicus [1]) is reported as 84%.

`c1ccc(C2=NN(c3ccccc3)C3(S2)c2ccccc2Sc2ccccc23)cc1` was tested, and the Activity (Rattus norvegicus [2]) was “Non-toxic”, the Activity (Rattus norvegicus [3]) was “Non-toxic” and the inhibition in vivo at 70 mg/kg (Mus musculus) was 59%. The inhibition in vivo at 70 mg/kg (Rattus norvegicus [1]) was 85% and the Activity (Rattus norvegicus [4]) was “Non-toxic”.

With `CC(=O)C1=NN(c2ccc(Cl)cc2)C2(S1)c1ccccc1Sc1ccccc12` the Activity (Rattus norvegicus [2]) was “Non-toxic”, the Activity (Rattus norvegicus [3]) was “Non-toxic” and the inhibition in vivo at 70 mg/kg (Mus musculus) was 57%. For the same compound, the inhibition in vivo at 70 mg/kg (Rattus norvegicus [1]) was 82% and the Activity (Rattus norvegicus [4]) was “Non-toxic”.

With `CC(=O)C1=NN(c2ccc(Cl)cc2)SC12c1ccccc1Oc1ccccc12` the inhibition in vivo at 70 mg/kg (Mus musculus) was 72% and the inhibition in vivo at 70 mg/kg (Rattus norvegicus [1]) was 82%.

`CC(C)Cc1ccc(C(C)C(=O)O)cc1` (configuration not stated) [IBUPROFEN] showed an inhibition in vivo at 70 mg/kg (Mus musculus) of 83.5% and an inhibition in vivo at 70 mg/kg (Rattus norvegicus [1]) of 92%.
